Laboratory results as given in ChEMBL document CHEMBL3792316, “2-Phenylbenzofuran derivatives as butyrylcholinesterase inhibitors: Synthesis, biological activity and molecular modeling” (Bioorg Med Chem Lett, 2016).
Activity calls are given as the source filed them. No cut-off for these calls is given here.

What was measured:
[1] = Antioxidant activity assessed as ABTS free radical scavenging activity at 100 uM after 1 min by spectrophotometry
[2] = target: T1, Cholinesterase (Equus caballus, UniProt P81908); assay: Inhibition of equine BChE using S-butyrylthiocholine chloride as substrate by Ellman's method
T1 sequence (P81908 whole entry): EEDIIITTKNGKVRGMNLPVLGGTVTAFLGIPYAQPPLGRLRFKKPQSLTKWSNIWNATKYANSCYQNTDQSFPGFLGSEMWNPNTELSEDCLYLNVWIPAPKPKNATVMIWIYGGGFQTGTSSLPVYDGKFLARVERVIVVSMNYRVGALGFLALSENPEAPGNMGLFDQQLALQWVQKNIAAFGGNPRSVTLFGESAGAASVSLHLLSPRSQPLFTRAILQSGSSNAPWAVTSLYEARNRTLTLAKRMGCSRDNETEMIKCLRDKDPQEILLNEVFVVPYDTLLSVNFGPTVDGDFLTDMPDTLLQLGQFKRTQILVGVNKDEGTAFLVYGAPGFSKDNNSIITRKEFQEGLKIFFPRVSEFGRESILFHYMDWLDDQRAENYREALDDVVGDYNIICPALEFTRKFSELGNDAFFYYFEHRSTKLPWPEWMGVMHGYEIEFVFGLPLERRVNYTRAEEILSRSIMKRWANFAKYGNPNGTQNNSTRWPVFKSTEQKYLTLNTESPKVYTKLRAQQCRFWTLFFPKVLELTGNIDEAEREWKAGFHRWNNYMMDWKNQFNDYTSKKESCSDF
Method in brief: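 IC50 values are the mean ± SD of three independent experiments.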

[3] = target: Cholinesterase (Equus caballus) (UniProt P81908); assay: Inhibition of equine BChE at 100 uM using S-butyrylthiocholine chloride as substrate by Ellman's method
Chain of Cholinesterase (Equus caballus) (P81908 whole entry): as above

[4] = Antioxidant activity assessed as ABTS free radical scavenging activity after 1 min by spectrophotometry
[5] = target: Acetylcholinesterase (Electrophorus electricus) (UniProt O42275); assay: Inhibition of electric eel AChE at 100 uM using acetylthiocholine iodide as substrate by Ellman's method
Chain of Acetylcholinesterase (Electrophorus electricus) (O42275 24-633 limits assumed): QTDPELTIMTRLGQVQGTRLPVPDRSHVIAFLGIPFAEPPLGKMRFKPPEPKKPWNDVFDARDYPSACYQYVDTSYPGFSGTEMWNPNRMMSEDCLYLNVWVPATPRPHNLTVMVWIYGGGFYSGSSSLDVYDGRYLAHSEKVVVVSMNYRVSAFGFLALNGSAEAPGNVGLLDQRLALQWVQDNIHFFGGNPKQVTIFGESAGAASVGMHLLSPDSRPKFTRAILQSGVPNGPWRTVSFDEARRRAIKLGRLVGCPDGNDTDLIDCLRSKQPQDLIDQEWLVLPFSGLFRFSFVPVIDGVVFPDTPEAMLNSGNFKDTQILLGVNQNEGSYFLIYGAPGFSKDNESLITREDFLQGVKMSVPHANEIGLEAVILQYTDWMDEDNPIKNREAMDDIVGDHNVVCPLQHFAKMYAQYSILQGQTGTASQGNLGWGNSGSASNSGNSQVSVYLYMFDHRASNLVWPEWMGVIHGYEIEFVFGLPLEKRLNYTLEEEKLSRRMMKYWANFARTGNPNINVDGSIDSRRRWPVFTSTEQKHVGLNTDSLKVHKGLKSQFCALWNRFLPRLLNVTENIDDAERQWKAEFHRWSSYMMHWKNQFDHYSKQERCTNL

[6] = Cytotoxicity against mouse NSC-34 cells assessed as cell viability after 48 hrs by MTS assay; assay type: cell-based; conditions: nsc-34, 48 h
[7] = target: T1, Cholinesterase; assay: Mixed-type inhibition of equine BChE using S-butyrylthiocholine chloride as substrate assessed as free enzyme by Lineweaver-Burk reciprocal plot method
[8] = target: T1, Cholinesterase; assay: Mixed-type inhibition of equine BChE using S-butyrylthiocholine chloride as substrate assessed as enzyme-substrate complex by Lineweaver-Burk reciprocal plot method

**Q.** With `Oc1ccc(-c2cc3cccc(Br)c3o2)cc1` as the compound, how does the INH [1] read?
**A.** 53%

**Q.** And the IC50 [2]?
**A.** 82.5 µM

**Q.** What about the inhibition [3] of the same compound?
**A.** 54%

**Q.** What about the IC50 ([4]; ABTS free radical) of the same compound?
**A.** 93.6 µM

**Q.** Which IC50 [2] does the source give for `COc1ccc(-c2cc3cccc(Cl)c3o2)cc1` here?
**A.** > 100 µM

**Q.** What about the inhibition [3] of the same compound?
**A.** 5%

**Q.** Which inhibition [5] does the source give for `Oc1ccc(-c2cc3ccccc3o2)cc1` here?
**A.** inactive

**Q.** What about the INH [1] of the same compound?
**A.** 24%

**Q.** What about the IC50 [2] of the same compound?
**A.** > 100 µM

**Q.** And the inhibition [3]?
**A.** inactive

**Q.** Which results are given for `Oc1ccc(-c2cc3cc(Cl)ccc3o2)cc1`?
**A.** INH [1]: 15%; IC50 [2]: > 100 µM; inhibition [3]: 15%

**Q.** Which inhibition [5] does the source give for `Brc1cccc2cc(-c3ccccc3)oc12` here?
**A.** 4%

**Q.** What about the IC50 [2] of the same compound?
**A.** > 100 µM

**Q.** And the inhibition [3]?
**A.** 12%

**Q.** With `Oc1ccc(-c2cc3cccc(Cl)c3o2)cc1` as the compound, how does the Activity [6] read?
**A.** Non-toxic

**Q.** And the Ki [7]?
**A.** 5 µM

**Q.** And the INH [1]?
**A.** 62.4%

**Q.** What about the IC50 [2] of the same compound?
**A.** 30.3 µM

**Q.** And the Ki [8]?
**A.** 87.4 µM

**Q.** What about the inhibition [3] of the same compound?
**A.** 77%

**Q.** What about the IC50 [4] of the same compound?
**A.** 67.6 µM

**Q.** Which results are given for `Cc1cccc2cc(-c3ccc(O)cc3)oc12`?
**A.** INH [1]: 72%; IC50 [2]: 77 µM; inhibition [3]: 58%; IC50 ([4]; ABTS free radical): 53.5 µM

**Q.** Which IC50 ([4]; ABTS free radical) does the source give for `Cc1c(C)c2c(c(C)c1O)CCC(C)(C(=O)O)O2` (stereo unspecified) [TROLOX] here?
**A.** 13 µM

**Q.** Which results are given for `Oc1ccc(-c2cc3cc(Br)ccc3o2)cc1`?
**A.** INH [1]: 15%; IC50 [2]: > 100 µM; inhibition [3]: 16.6%

**Q.** What does the source list for `COc1ccc(-c2cc3ccccc3o2)cc1`?
**A.** inhibition [5]: inactive; IC50 [2]: > 100 µM; inhibition [3]: inactive

**Q.** With `c1ccc(-c2cc3ccccc3o2)cc1` as the compound, how does the inhibition [5] read?
**A.** inactive

**Q.** And the IC50 [2]?
**A.** > 100 µM

**Q.** What about the inhibition [3] of the same compound?
**A.** 6%

**Q.** With `Cc1ccc2oc(-c3ccc(O)cc3)cc2c1` as the compound, how does the inhibition [5] read?
**A.** 4.8%

**Q.** What about the INH [1] of the same compound?
**A.** 31%

**Q.** What about the IC50 [2] of the same compound?
**A.** > 100 µM

**Q.** And the inhibition [3]?
**A.** 19%
